Assay results taken from ChEMBL document CHEMBL1135546, “Dicaffeoyltartaric acid analogues inhibit human immunodeficiency virus type 1 (HIV-1) integrase and HIV-1 replication at nontoxic concentrations” (J Med Chem, 2002).

Legend:
[1] = tested on: Human immunodeficiency virus 1; assay: Inhibition of 50% of the integrase-mediated catalysis of the Y-oligo substrate; assay type: functional
[2] = tested on: Human immunodeficiency virus 1; assay: Inhibition of HIV replication by 50%.; assay type: functional; conditions: read-out: ED50 (the source's name)
[3] = tested on: Human immunodeficiency virus 1; assay: Inhibition of 50% of the integrase-mediated catalysis of the V1/V2 substrate; assay type: functional
MT2 = assay: Inhibition of MT-2 cell growth by 5% or less over a 72 hr time period.; assay type: functional, Homo sapiens
In short: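 Compounds dissolved in water, 95% ethanol or ethanol/DMSO, diluted in growth medium, filter-sterilized, 2-fold serial dilutions in triplicate. MT-2 cells (2 × 10^5) exposed 72 h at 37 °C; viability by neutral red dye uptake. CT5 = 5% growth inhibition (within 1 SD of untreated controls), taken from linear part of dose-response curve; reported as greater than top concentration when not reachable.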

[4] = Therapeutic index (ratio of CT5 to ED50).; conditions: for selectivity ratio: read-out: TI
[5] = tested on: Human immunodeficiency virus 1; assay: Inhibition of 50% of the integrase-mediated catalysis of the Y-oligo substrate with 95% confidence interval; assay type: functional
[6] = tested on: Human immunodeficiency virus 1; assay: Inhibition of 50% of the integrase-mediated catalysis of the V1/V2 substrate with 95% confidence interval; assay type: functional

In the case of `O=C(O)C(O)C(O)C(=O)O` (stereo not drawn), the IC50 [1] is reported as over 25 µM, the EC50 ([2]; Human immunodeficiency virus 1) is reported as over 1000 µM and the IC50 [3] is reported as over 25 µM. It also gave a CT5 (MT2) of over 1000 µM and a selectivity ratio [4] of under 1.

Compound `NC(=O)C(Cc1ccc(O)c(O)c1)C(Cc1ccc(O)c(O)c1)C(=O)O` (stereo not drawn) has an EC50 ([2]; Human immunodeficiency virus 1) of 49 µM, a CT5 (MT2) of 123 µM and a selectivity ratio [4] of 2.5. The IC50 ([5]; Human immunodeficiency virus 1) was 2.84 µM and the IC50 ([6]; Human immunodeficiency virus 1) was over 10 µM.

`CCCCCCCCCCNC(=O)C(Cc1ccc(O)c(O)c1)C(Cc1ccc(O)c(O)c1)C(=O)O` (stereo not drawn) showed an EC50 ([2]; Human immunodeficiency virus 1) of over 37 µM, a CT5 (MT2) of 34 µM and a selectivity ratio [4] of under 1. The IC50 ([5]; Human immunodeficiency virus 1) was over 10 µM and the IC50 ([6]; Human immunodeficiency virus 1) was over 10 µM.

`O=C(/C=C\c1ccc(O)c(O)c1)NC(COC(=O)/C=C/c1ccc(O)c(O)c1)C(=O)O` (stereo not drawn) gave an EC50 [2] of 2.5 µM, a CT5 (MT2) of 39 µM and a selectivity ratio [4] of 16. It also gave an IC50 ([5]; Human immunodeficiency virus 1) of 0.12 µM and an IC50 ([6]; Human immunodeficiency virus 1) of 0.33 µM.

`O=C(/C=C/c1ccc(O)c(O)c1)NCC(OC(=O)/C=C\c1ccc(O)c(O)c1)C(=O)O` (stereo not drawn) showed an EC50 ([2]; Human immunodeficiency virus 1) of 2 µM, a CT5 (MT2) of 175 µM and a selectivity ratio [4] of 88. It also gave an IC50 ([5]; Human immunodeficiency virus 1) of 0.19 µM and an IC50 ([6]; Human immunodeficiency virus 1) of 0.37 µM.

`O=C(OC(C(=O)O)C(OC(=O)c1ccsc1)C(=O)O)c1ccsc1` (stereo not drawn) gave an IC50 [1] of over 10 µM, an EC50 ([2]; Human immunodeficiency virus 1) of over 95 µM and an IC50 [3] of over 10 µM. The CT5 (MT2) was 100 µM and the selectivity ratio [4] was under 1.

Compound `CC(CCC(=O)O)C1CC[C@H]2[C@@H]3CCC4C[C@H](OC(=O)/C=C/c5ccc(O)c(O)c5)CC[C@]4(C)[C@H]3C[C@H](OC(=O)/C=C/c3ccc(O)c(O)c3)[C@]12C` (stereo partly drawn) has an EC50 ([2]; Human immunodeficiency virus 1) of over 17 µM, a CT5 (MT2) of 6.4 µM and a selectivity ratio [4] of under 1. The IC50 ([5]; Human immunodeficiency virus 1) was 1.97 µM.

With `CC(CCC(=O)O)C1CC[C@H]2[C@@H]3[C@H](OC(=O)/C=C/c4ccc(O)c(O)c4)CC4C[C@H](OC(=O)/C=C/c5ccc(O)c(O)c5)CC[C@]4(C)[C@H]3C[C@H](OC(=O)/C=C/c3ccc(O)c(O)c3)[C@]12C` (stereo partly drawn) the EC50 ([2]; Human immunodeficiency virus 1) was over 140 µM, the CT5 (MT2) was 11.4 µM and the selectivity ratio [4] was under 1. The IC50 ([5]; Human immunodeficiency virus 1) was 0.75 µM and the IC50 ([6]; Human immunodeficiency virus 1) was 0.97 µM.

`O=C(OC(C(=O)O)C(OC(=O)c1cccs1)C(=O)O)c1cccs1` (stereo not drawn) showed an IC50 [1] of over 10 µM, an EC50 ([2]; Human immunodeficiency virus 1) of over 190 µM and an IC50 [3] of over 10 µM. It also gave a CT5 (MT2) of over 190 µM and a selectivity ratio [4] of under 1.

With `CC(=O)Oc1ccc(/C=C/C(=O)OC(C(=O)O)C(OC(=O)/C=C/c2ccc(OC(C)=O)c(OC(C)=O)c2)C(=O)O)cc1OC(C)=O` (stereo not drawn) the EC50 ([2]; Human immunodeficiency virus 1) was 4 µM, the CT5 (MT2) was 18.6 µM and the selectivity ratio [4] was 4.5. It also gave an IC50 ([5]; Human immunodeficiency virus 1) of 15.7 µM and an IC50 ([6]; Human immunodeficiency virus 1) of over 10 µM.

`CCN(CC)C(=O)C(Cc1ccc(O)c(O)c1)C(Cc1ccc(O)c(O)c1)C(=O)O` (stereo not drawn) gave an EC50 ([2]; Human immunodeficiency virus 1) of 186 µM, a CT5 (MT2) of 93 µM and a selectivity ratio [4] of 0.5. For the same compound, the IC50 ([5]; Human immunodeficiency virus 1) was 5.27 µM and the IC50 ([6]; Human immunodeficiency virus 1) was over 10 µM.

`O=C(O)C(=C\c1ccc(O)c(O)c1)/C(=C/c1ccc(O)c(O)c1)C(=O)O` gave an EC50 ([2]; Human immunodeficiency virus 1) of 4.4 µM, a CT5 (MT2) of 55 µM and a selectivity ratio [4] of 12. For the same compound, the IC50 ([5]; Human immunodeficiency virus 1) was 2.19 µM and the IC50 ([6]; Human immunodeficiency virus 1) was 0.83 µM.

For `O=C(/C=C\c1ccc(O)c(O)c1)NC(CNC(=O)/C=C/c1ccc(O)c(O)c1)C(=O)O` (stereo not drawn), the EC50 ([2]; Human immunodeficiency virus 1) was 35 µM, the CT5 (MT2) was 35 µM and the selectivity ratio [4] was 1. It also gave an IC50 ([5]; Human immunodeficiency virus 1) of 0.57 µM and an IC50 ([6]; Human immunodeficiency virus 1) of 0.83 µM.

For `O=C(/C=C/c1ccc(O)c(O)c1)Nc1cc(NC(=O)/C=C/c2ccc(O)c(O)c2)cc(C(=O)O)c1`, the EC50 ([2]; Human immunodeficiency virus 1) was 4.6 µM, the CT5 (MT2) was 47 µM and the selectivity ratio [4] was 10. For the same compound, the IC50 ([5]; Human immunodeficiency virus 1) was 0.73 µM.

`O=C(O)C(Cc1ccc(O)c(O)c1)C(Cc1ccc(O)c(O)c1)C(=O)O` (stereo in doubt; 23b) gave an EC50 [2] of 12.6 µM, a CT5 (MT2) of 76 µM and a TI [4] of 6. The IC50 [5] was 4.32 µM and the IC50 [6] was 0.23 µM.

`O=C(O)C(Cc1ccc(O)c(O)c1)C(Cc1ccc(O)c(O)c1)C(=O)O` (stereo in doubt; 24b) showed an EC50 [2] of 1.9 µM, a CT5 (MT2) of 71 µM and a TI [4] of 37. The IC50 ([5]; Human immunodeficiency virus 1) was 2.78 µM and the IC50 ([6]; Human immunodeficiency virus 1) was 0.44 µM.
